pIC50: −log10 of the molar value.
What was measured:
[1] = biological target: T1, Steroid 17-alpha-hydroxylase/17,20 lyase (Rattus norvegicus, UniProt P11715); assay: Inhibition of 17,20 lyase activity in Sprague-Dawley rat testicular microsomes; set-up: species or system Testis
T1 sequence (P11715 whole entry): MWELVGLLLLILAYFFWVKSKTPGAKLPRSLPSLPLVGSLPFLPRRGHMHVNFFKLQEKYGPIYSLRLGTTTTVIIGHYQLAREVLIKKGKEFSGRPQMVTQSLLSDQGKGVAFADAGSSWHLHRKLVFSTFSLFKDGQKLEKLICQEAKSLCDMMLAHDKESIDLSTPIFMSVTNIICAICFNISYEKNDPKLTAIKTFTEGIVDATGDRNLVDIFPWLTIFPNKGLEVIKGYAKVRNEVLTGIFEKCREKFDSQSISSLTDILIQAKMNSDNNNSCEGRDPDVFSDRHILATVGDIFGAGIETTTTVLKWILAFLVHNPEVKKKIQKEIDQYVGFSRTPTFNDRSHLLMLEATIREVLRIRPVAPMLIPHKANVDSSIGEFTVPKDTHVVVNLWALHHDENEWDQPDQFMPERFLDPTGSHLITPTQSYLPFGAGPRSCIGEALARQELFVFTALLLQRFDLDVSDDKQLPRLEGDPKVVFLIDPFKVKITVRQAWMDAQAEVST
Outline: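 Testicular microsomes from 13-week-old male SD rats (7 µg protein) in 75 mM phosphate buffer, pH 7.4, with 10 nM [1,2-3H]-17α-hydroxyprogesterone, 5 mM NADPH, and 1–1000 nM test compound (all final). Compounds were diluted in DMF and then in water. Incubation ran 15 min at 37 °C and was stopped with ethyl acetate. IC50 is the concentration that halves product formation.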

[2] = biological target: T2, Steroid 17-alpha-hydroxylase/17,20 lyase (Homo sapiens, UniProt P05093); assay: Inhibition of 17,20 lyase activity in human
T2 sequence (P05093 whole entry): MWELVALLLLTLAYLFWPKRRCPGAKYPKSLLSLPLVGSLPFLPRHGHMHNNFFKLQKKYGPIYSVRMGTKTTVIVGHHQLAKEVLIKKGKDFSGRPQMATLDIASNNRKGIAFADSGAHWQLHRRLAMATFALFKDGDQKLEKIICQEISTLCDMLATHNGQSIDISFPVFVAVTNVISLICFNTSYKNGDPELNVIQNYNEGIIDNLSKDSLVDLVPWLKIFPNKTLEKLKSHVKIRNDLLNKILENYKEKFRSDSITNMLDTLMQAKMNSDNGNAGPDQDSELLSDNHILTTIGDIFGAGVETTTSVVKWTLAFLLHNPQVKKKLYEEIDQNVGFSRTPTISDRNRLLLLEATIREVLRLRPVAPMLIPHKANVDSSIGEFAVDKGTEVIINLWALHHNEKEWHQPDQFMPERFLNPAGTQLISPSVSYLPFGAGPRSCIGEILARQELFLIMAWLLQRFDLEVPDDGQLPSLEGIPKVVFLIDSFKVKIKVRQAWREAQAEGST
Outline: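 Recombinant P450c17 (0.5 pmol) with cytochrome b5 (0.5 pmol) and NADPH-P450 reductase (20.8 ng) in 75 mM phosphate pH 7.4 with 1 mM MgCl2. Substrate 10 nM [1,2-3H]-17α-hydroxypregnenolone, 5 mM NADPH, compound 1–1000 nM. Incubated 15 min at 37 °C, ethyl acetate extraction, DHEA separated from substrate by silica TLC (cyclohexane–ethyl acetate 3:2). IC50 taken as 50% reduction in product.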

[3] = biological target: Cytochrome P450 3A4 (Homo sapiens, UniProt P08684); assay: Inhibition of human CYP3A4; format: ADME
Cytochrome P450 3A4, sequence (P08684 whole entry): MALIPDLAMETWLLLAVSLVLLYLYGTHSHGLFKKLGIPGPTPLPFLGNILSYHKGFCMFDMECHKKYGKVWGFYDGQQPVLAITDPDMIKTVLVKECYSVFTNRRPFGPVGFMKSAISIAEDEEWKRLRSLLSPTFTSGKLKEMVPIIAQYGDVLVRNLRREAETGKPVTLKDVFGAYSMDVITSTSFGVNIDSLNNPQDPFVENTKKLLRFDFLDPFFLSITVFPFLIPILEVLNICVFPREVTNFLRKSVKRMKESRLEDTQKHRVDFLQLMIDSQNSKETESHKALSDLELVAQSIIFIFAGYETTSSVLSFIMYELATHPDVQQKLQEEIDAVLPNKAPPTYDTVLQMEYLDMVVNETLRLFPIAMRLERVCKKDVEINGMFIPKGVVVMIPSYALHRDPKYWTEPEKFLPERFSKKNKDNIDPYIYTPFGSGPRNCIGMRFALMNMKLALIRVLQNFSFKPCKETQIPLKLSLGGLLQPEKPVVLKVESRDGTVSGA

[4] = biological target: T3, Cytochrome P450c11B3 (Rattus norvegicus, UniProt Q64546); assay: Inhibition of 11-hydroxylase activity in Sprague-Dawley rat adrenal gland; format: tissue-based
T3 sequence (Q64546 whole entry): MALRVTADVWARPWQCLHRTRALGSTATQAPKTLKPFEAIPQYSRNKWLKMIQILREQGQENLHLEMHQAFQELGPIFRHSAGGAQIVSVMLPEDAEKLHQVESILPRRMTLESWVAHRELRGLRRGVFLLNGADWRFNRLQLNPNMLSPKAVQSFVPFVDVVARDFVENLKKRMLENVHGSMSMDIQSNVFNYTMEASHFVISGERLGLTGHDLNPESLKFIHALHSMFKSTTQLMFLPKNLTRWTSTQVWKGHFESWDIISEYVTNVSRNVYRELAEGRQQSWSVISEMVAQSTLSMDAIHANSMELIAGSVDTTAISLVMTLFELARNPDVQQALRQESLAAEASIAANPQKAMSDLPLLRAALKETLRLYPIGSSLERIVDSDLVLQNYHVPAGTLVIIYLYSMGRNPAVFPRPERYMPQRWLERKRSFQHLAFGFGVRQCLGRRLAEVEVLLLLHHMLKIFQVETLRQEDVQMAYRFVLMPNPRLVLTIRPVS
Outline: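 Mitochondrial fraction from SD rat adrenal glands, 4 µg protein, in 200 mM mannitol, 4.5 mM HEPES, 2.3 mM K phosphate pH 7.4, 0.1 mM EDTA, 0.03% BSA, 4.5 mM NADPH, 11 mM CaCl2. Substrate 10 nM [1,2-3H]-11-deoxycortisol. Test compound 1–1000 nM, diluted in DMF. Incubated 30 min at 37 °C, stopped with ethyl acetate. Final concentrations.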

[5] = biological target: T4, Cytochrome P450 2C8 (Homo sapiens, UniProt P10632); assay: Inhibition of human CYP2C8; format: ADME
T4 sequence (P10632 whole entry): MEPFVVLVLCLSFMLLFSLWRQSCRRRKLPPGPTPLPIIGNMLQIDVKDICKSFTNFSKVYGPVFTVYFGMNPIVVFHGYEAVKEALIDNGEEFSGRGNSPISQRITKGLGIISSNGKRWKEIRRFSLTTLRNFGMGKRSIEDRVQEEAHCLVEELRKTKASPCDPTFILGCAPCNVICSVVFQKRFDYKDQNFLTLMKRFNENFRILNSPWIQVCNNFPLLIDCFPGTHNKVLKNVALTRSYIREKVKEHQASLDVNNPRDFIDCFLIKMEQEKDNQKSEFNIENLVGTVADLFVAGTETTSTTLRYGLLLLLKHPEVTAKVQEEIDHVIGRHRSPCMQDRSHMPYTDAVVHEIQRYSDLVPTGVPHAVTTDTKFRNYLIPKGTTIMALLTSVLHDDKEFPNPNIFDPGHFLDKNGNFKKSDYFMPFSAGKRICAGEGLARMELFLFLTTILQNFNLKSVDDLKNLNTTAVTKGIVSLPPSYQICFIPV
Outline: (§1)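 Microsomes from human B-lymphoblastoid cells expressing one CYP isoform, with inhibitor at 3, 10 and 30 µmol/L. Buffer 80 mmol/L phosphate pH 7.4 (Tris-HCl pH 7.4 for CYP2C9) with 10 mmol/L MgCl2 and a NADPH-regenerating system. Inhibitor and substrate preincubated 5 min at 37 °C, then microsomes added to start. Marker reactions: tolbutamide hydroxylation (CYP2C8, CYP2C9), bufuralol 1'-hydroxylation (CYP2D6). Control was methanol alone.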

[6] = biological target: Cytochrome P450 2C9 (Homo sapiens, UniProt P11712); assay: Inhibition of human CYP2C9; format: ADME; outline: as §1
Cytochrome P450 2C9, sequence (P11712 whole entry): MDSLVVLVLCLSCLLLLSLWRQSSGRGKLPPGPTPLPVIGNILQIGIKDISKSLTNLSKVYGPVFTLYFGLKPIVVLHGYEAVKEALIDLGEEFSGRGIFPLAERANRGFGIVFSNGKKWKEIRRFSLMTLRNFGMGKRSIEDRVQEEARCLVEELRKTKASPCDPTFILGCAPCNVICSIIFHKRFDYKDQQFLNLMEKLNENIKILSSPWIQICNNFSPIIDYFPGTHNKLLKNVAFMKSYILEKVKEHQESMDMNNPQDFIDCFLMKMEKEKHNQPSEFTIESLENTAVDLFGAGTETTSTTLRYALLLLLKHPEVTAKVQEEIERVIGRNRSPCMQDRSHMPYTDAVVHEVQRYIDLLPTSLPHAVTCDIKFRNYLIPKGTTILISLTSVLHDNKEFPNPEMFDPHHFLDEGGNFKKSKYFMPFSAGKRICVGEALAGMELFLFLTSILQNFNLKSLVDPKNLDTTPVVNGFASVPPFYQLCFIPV

[7] = biological target: Cytochrome P450 2D6 (Homo sapiens, UniProt P10635); assay: Inhibition of human CYP2D6; format: ADME; outline: as §1
Cytochrome P450 2D6, sequence (P10635 whole entry): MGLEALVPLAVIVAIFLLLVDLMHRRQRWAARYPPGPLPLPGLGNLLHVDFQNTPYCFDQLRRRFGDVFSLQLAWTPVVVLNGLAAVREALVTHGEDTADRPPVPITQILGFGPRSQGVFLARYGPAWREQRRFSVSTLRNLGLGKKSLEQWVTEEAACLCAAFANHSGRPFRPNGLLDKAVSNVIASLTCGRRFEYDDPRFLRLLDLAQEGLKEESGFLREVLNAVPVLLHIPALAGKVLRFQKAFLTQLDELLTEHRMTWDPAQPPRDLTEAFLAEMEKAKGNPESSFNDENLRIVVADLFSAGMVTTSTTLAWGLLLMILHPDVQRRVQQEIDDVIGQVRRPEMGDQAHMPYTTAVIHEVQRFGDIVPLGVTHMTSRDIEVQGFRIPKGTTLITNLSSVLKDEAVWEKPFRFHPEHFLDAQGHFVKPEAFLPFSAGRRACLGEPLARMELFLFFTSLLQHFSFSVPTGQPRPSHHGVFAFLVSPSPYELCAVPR

[8] = Tmax in Crl:CD(SD)IGS rat at 10 mg/kg, po by HPLC analysis; format: ADME, organism-based; set-up: dose 10 mg/kg, route oral; conditions: in vivo
Outline: (§2)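 Non-fasted male Crl:CD(SD)IGS rats, 8 weeks old, n = 3. Dosed 1 mg/kg iv or 10 mg/kg po. Plasma sampled at 5 (iv only), 10 (iv only), 15, 30 min and 1, 2, 4, 8, 24 h. Plasma deproteinized with acetonitrile, supernatant dried under N2, taken up in mobile phase and analysed by HPLC on an ODS column. […] Mean ± SD.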

[9] = Cmax in Crl:CD(SD)IGS rat at 10 mg/kg, po by HPLC analysis; format: ADME, organism-based; set-up: dose 10 mg/kg, route oral; conditions: in vivo; outline: as §2
[10] = AUC (0 to 24 hrs) in Crl:CD(SD)IGS rat at 10 mg/kg, po by HPLC analysis; format: ADME, organism-based; set-up: time < 24 hr, dose 10 mg/kg, route oral; conditions: plasma
Outline: (§3)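 Male non-fasted 8-week-old rats, n = 3; 1 mg/kg IV or 10 mg/kg oral. Plasma sampled at 5, 10, 15, 30 min and 1, 2, 4, 8, 24 h after IV dosing, or at 15, 30 min and 1, 2, 4, 8, 24 h after oral dosing. Plasma deproteinized with acetonitrile, dried under N₂, taken up in mobile phase, and analysed by reverse-phase HPLC on an ODS column.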

[11] = Oral bioavailability in Crl:CD(SD)IGS rat at 10 mg/kg by HPLC analysis; format: ADME, organism-based; conditions: in vivo; outline: as §2
[12] = AUC (0 to 24 hrs) in Crl:CD(SD)IGS rat at 1 mg/kg, iv by HPLC analysis; format: ADME, organism-based; set-up: time < 24 hr, dose 1 mg/kg, route intravenous; conditions: plasma; outline: as §3

With CC(C)[C@](O)(c1ccc2c3c(ccc2c1)C(=O)N(C)C3)c1cnc[nH]1 the pIC50 [1] was > 8.00, the pIC50 [2] was 7.72 and the pIC50 [3] was < 5.00. The pIC50 [4] was < 6.00, the pIC50 [5] was 4.55 and the pIC50 [6] was > 5.52. For the same compound, the pIC50 [7] was < 4.52, the Tmax [8] was 25.2 min and the Cmax [9] was 2940 ng/mL. The AUC(0-t) at 24 h [10] was 7320 ng·h/mL, the bioavailability [11] was 128% and the AUC(0-t) at 24 h [12] was 573 ng·h/mL.

Source: ChEMBL document CHEMBL1681730, “17,20-lyase inhibitors. Part 4: design, synthesis and structure-activity relationships of naphthylmethylimidazole derivatives as novel 17,20-lyase inhibitors” (Bioorg Med Chem, 2011)
